target: Cytochrome P450 3A4 (Homo sapiens, UniProt P08684); test: Inhibition of human CYP3A4 expressed in Escherichia coli assessed as inhibition of nifedipine oxidation; type: ADME
Outline: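 Bicistronic human CYP3A4 expressed in E. coli DH5; bacterial membrane fractions (sonication, differential centrifugation) stored at -75 °C, P450 content by CO-difference spectroscopy. Nifedipine substrate with 100 pmol P450 per incubation, 37 °C shaking waterbath; pyridine metabolite quantified by HPLC.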

Chain of Cytochrome P450 3A4 (P08684 whole entry): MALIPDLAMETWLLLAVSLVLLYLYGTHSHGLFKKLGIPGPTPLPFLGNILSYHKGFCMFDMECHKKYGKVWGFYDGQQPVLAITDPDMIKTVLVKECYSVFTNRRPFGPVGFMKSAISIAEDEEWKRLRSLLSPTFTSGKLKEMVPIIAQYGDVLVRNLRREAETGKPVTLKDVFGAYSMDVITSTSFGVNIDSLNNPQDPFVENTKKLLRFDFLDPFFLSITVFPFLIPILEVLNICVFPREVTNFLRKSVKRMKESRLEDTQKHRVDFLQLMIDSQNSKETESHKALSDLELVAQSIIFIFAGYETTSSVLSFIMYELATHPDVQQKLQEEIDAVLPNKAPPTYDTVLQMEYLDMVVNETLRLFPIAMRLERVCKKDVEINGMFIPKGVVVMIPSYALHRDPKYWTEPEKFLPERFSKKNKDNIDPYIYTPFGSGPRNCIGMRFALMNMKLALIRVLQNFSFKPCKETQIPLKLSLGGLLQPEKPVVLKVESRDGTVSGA

| IC50 | Compound |
| --- | --- |
| > 100 µM | C[C@H](C[C@@H](O)[C@](C)(O)[C@H]1CC[C@@]2(O)C3=CC(=O)[C@@H]4C[C@@H](O[C@@H]5O[C@H](CO)[C@@H](O)[C@H](O)[C@H]5O)[C@@H](O)C[C@]4(C)[C@H]3CC[C@]12C)C(C)(C)O [FIBRAURECDYSIDE A] |
| > 100 µM | C[C@@]12[C@H]3CC=C[C@]1(O[C@@H]1O[C@H](CO)[C@@H](O)[C@H](O)[C@H]1O)C(=O)O[C@@H]2C[C@]1(O)C(=O)O[C@H](c2ccoc2)C[C@@]31C [FIBRAURETINOSIDE A] |
| > 100 µM | C[C@@]12C[C@H](c3ccoc3)OC(=O)[C@@H]1[C@@H](O)C[C@]1(C)[C@H]2[C@@H]2OC(=O)[C@@]1(O)[C@H]1O[C@@H]21 [FIBRAURETIN A] |
| > 100 µM | C[C@@]12C[C@H](c3ccoc3)OC(=O)[C@@H]1CC[C@@]1(CO[C@@H]3O[C@H](CO)[C@@H](O)[C@H](O)[C@H]3O)C(=O)C=CC[C@H]12 |
| 0.9 µM | COc1cc2c(cc1OC)-c1cc3ccc(OC)c(OC)c3c[n+]1CC2 [PALMATINE CHLORIDE] |
| > 2.5 µM | COc1cc2c(cc1O)-c1cc3ccc(O)c(OC)c3c[n+]1CC2 [STEPHARANINE] |
| > 100 µM | C[C@@]12[C@H]3CC=C[C@@]1(O[C@@H]1O[C@H](CO)[C@@H](O)[C@H](O)[C@H]1O)C(=O)O[C@@H]2C[C@]1(O)C(=O)O[C@H](c2ccoc2)C[C@@]31C [EPI-FIBRAURETINOSIDE A] |
| > 100 µM | C[C@@]12C[C@H](c3ccoc3)OC(=O)C1=CC[C@]1(C)[C@H]2[C@H]2C=C[C@]1(O[C@@H]1O[C@H](CO)[C@@H](O)[C@H](O)[C@H]1O)C(=O)O2 [FIBLEUCINOSIDE] |
| > 100 µM | C[C@@]12C[C@H](c3ccoc3)OC(=O)C1=CC[C@]1(C)[C@H]2[C@@H]2OC(=O)[C@@]1(O[C@@H]1O[C@H](CO)[C@@H](O)[C@H](O)[C@H]1O)[C@H]1O[C@@H]21 [FIBRAURINOSIDE] |

| Compound | IC50 |
| --- | --- |
| COc1cc2c(cc1O)-c1cc3ccc(OC)c(OC)c3c[n+]1CC2 [COLUMBAMINE] | 30.6 µM |
| C[C@H](C[C@@H](O)[C@](C)(O)[C@H]1CC[C@@]2(O)C3=CC(=O)[C@@H]4C[C@@H](O)[C@@H](O)C[C@]4(C)[C@H]3CC[C@]12C)C(C)(C)O [MAKISTERONE A] | > 100 µM |

Reference: ChEMBL document CHEMBL1141349, “Cytochrome P3A4 inhibitors and other constituents of Fibraurea tinctoria” (J Nat Prod, 2007)
